Test results: ChEMBL document CHEMBL2401652 (J Med Chem, 2013)
The source made the active and inactive calls.

How the values were obtained:
[1] = Cytotoxicity against human U87MG cells assessed as growth inhibition after 48 hrs by MTT assay; settings: U-87 MG
[2] = system: T98G; test: Induction of apoptosis in human T98G cells assessed as procaspase-7 cleavage at 50 uM after 24 hrs by Western blot analysis; assay type: functional, cell-based
Method in brief: (§1)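 Cells (1.5 × 10^6) exposed 24 h to compound (25 or 50 μM). 50 μg protein per lane resolved on 10% SDS-PAGE and transferred to nitrocellulose. Membrane blocked in 2% TBS-BSA, then probed with primary antibody overnight at 4 °C and HRP secondary. Detection by ECL, with β-actin as loading control. Untreated control run in parallel.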

[3] = system: PANC-1; test: Induction of apoptosis in human PANC1 cells assessed as procaspase-7 cleavage at 50 uM after 24 hrs by Western blot analysis; assay type: functional, cell-based
Method in brief: (§2)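 Cells (1.5 × 10^6) treated 24 h at 25 or 50 μM; 50 μg protein per lane on 10% SDS-PAGE, nitrocellulose, 2% TBS-BSA block, primary antibody overnight at 4 °C, HRP secondary, ECL detection; β-actin loading control; untreated controls in parallel.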

[4] = system: MOLT-4; test: Cytotoxicity against human MOLT4 cells assessed as growth inhibition after 48 hrs by MTT assay; settings: MOLT-4, 48 h
[5] = Binding affinity to DNA (unknown origin) at 100 uM after 2 hrs by UV-Vis absorption spectroscopic analysis
Method in brief: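 DNA (100 μg/mL; stock 1.0 mg/mL in 50 mM Tris-HCl pH 7.5, 50 mM NaCl) with ligand fixed at 100 μM; incubated at 37 °C, then diluted six-fold; absorbance scanned 220–350 nm at 25 °C, 1 cm quartz cell; 260 nm band monitored.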

[6] = system: PANC-1; test: Cytotoxicity against human PANC1 cells assessed as growth inhibition after 48 hrs by MTT assay; settings: PANC-1, 48 h
[7] = system: SW480; test: Cytotoxicity against human SW480 cells assessed as growth inhibition after 48 hrs by MTT assay; settings: SW480, 48 h
[8] = system: PANC-1; test: Induction of apoptosis in human PANC1 cells at 30 uM after 24 hrs by 7-AAD-based FACS flow cytometric analysis (reference value: 5.18%); assay type: functional
[9] = Cytotoxicity against human U373MG cells assessed as growth inhibition after 48 hrs by MTT assay; settings: U373 MG
[10] = system: HeLa; test: Cytotoxicity against human HeLa cells assessed as growth inhibition after 48 hrs by MTT assay
[11] = system: NCI-H23; test: Cytotoxicity against human NCI-H23 cells assessed as growth inhibition after 48 hrs by MTT assay; settings: NCI-H23, 48 h
[12] = system: T98G; test: Induction of apoptosis in human T98G cells assessed as procaspase-8 cleavage at 50 uM after 24 hrs by Western blot analysis; assay type: functional, cell-based; method in brief: as §1
[13] = system: PANC-1; test: Induction of apoptosis in human PANC1 cells assessed as PARP cleavage at 50 uM after 24 hrs by Western blot analysis; assay type: functional, cell-based; method in brief: as §2
[14] = system: T98G; test: Induction of apoptosis in human T98G cells at 30 uM after 24 hrs by 7-AAD-based FACS flow cytometric analysis (reference value: 5.3%); assay type: functional
[15] = Cytotoxicity against human LN229 cells assessed as growth inhibition after 48 hrs by MTT assay; settings: LN-229, 48 h
[16] = system: T98G; test: Induction of apoptosis in human T98G cells assessed as induction of DNA damage at 20 uM after 24 hrs by comet assay relative to untreated control; assay type: functional
Method in brief: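 T98G cells (1 × 10^5) treated 24 h with 0 or 20 μM. About 20000 cells embedded in 0.5% low-melting agarose and lysed overnight at 4 °C at pH 10. Alkaline electrophoresis (pH 13) for 30 min at 300 mA at 4 °C, then ethidium bromide staining. Tail length (nucleus centre to tail tip) from ≥20 comets, reported as mean ± SD.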

[17] = system: PANC-1; test: Induction of apoptosis in human PANC1 cells assessed as procaspase-8 cleavage at 50 uM after 24 hrs by Western blot analysis; assay type: functional, cell-based; method in brief: as §2
[18] = system: MOLT-3; test: Cytotoxicity against human MOLT3 cells assessed as growth inhibition after 48 hrs by MTT assay; settings: MOLT-3, 48 h
[19] = system: T98G; test: Cytotoxicity against human T98G cells assessed as growth inhibition at 50 uM by MTT assay; assay type: functional, cell-based; settings: TDE = time-dependent effect
[20] = Cytotoxicity against human A172 cells assessed as growth inhibition after 48 hrs by MTT assay; settings: A 172, 48 h
[21] = system: T98G; test: Induction of mitochondrial transmembrane depolarization in human T98G cells at 30 uM after 24 hrs by JC1 staining-based flow cytometric analysis (reference value: 10.26%); assay type: functional
[22] = system: ASPC1; test: Cytotoxicity against human AsPC1 cells assessed as growth inhibition after 48 hrs by MTT assay; settings: ASPC1, 48 h
[23] = system: PANC-1; test: Downregulation of Bcl-xL expression in human PANC1 cells at 50 uM after 24 hrs by Western blot analysis; assay type: functional, cell-based; method in brief: as §2
[24] = system: REH; test: Cytotoxicity against human REH cells assessed as growth inhibition after 48 hrs by MTT assay
[25] = system: K562; test: Cytotoxicity against human K562 cells assessed as growth inhibition after 48 hrs by MTT assay; settings: K562, 48 h
[26] = system: T98G; test: Cytotoxicity against human T98G cells assessed as growth inhibition after 48 hrs by MTT assay
[27] = system: PANC-1; test: Induction of mitochondrial transmembrane depolarization in human PANC1 cells at 30 uM after 24 hrs by JC1 staining-based flow cytometric analysis (reference value: 2.7%); assay type: functional
[28] = system: MIA PaCa-2; test: Cytotoxicity against human MIAPaCa2 cells assessed as growth inhibition after 48 hrs by MTT assay; settings: MIA PaCa-2, 48 h
[29] = system: T98G; test: Induction of apoptosis in human T98G cells assessed as PARP cleavage at 50 uM after 24 hrs by Western blot analysis; assay type: functional, cell-based; method in brief: as §1
[30] = system: PANC-1; test: Induction of apoptosis in human PANC1 cells at 30 uM after 24 hrs by dUTP-FITC staining-based TUNEL assay (reference value: 0.17%); assay type: functional
[31] = system: T98G; test: Induction of apoptosis in human T98G cells at 30 uM after 24 hrs by dUTP-FITC staining-based TUNEL assay (reference value: 1.88%); assay type: functional
[32] = system: PANC-1; test: Induction of apoptosis in human PANC1 cells assessed as procaspase-9 cleavage at 50 uM after 24 hrs by Western blot analysis; assay type: functional, cell-based; method in brief: as §1
[33] = system: HCT-116; test: Cytotoxicity against human HCT116 cells assessed as growth inhibition after 48 hrs by MTT assay; settings: HCT-116, 48 h
[34] = Cytotoxicity against human CEMC-7 cells assessed as growth inhibition after 48 hrs by MTT assay; settings: CEMC-7, 48 h
[35] = system: PANC-1; test: Downregulation of total Bid expression in human PANC1 cells at 50 uM after 24 hrs by Western blot analysis; assay type: functional, cell-based; method in brief: as §2
[36] = system: T98G; test: Induction of apoptosis in human T98G cells assessed as procaspase-9 cleavage at 50 uM after 24 hrs by Western blot analysis; assay type: functional, cell-based; method in brief: as §1
[37] = system: A549; test: Cytotoxicity against human A549 cells assessed as growth inhibition after 48 hrs by MTT assay; settings: A549, 48 h
[38] = system: T98G; test: Downregulation of Bcl-xL expression in human T98G cells at 50 uM after 24 hrs by Western blot analysis; assay type: functional, cell-based; method in brief: as §2
[39] = system: T98G; test: Downregulation of total Bid expression in human T98G cells at 50 uM after 24 hrs by Western blot analysis; assay type: functional, cell-based; method in brief: as §2
[40] = Cytotoxicity against human Panc 10.05 cells assessed as growth inhibition after 48 hrs by MTT assay; settings: Panc1005, 48 h
[41] = Binding affinity to DNA (unknown origin) assessed as induction of conformational changes at 300 uM after 2 hrs by CD spectrometric analysis
Method in brief: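 DNA at 1000 μg/mL in 50 mM Tris-HCl, pH 7.5, incubated with ligand for 2 h at 37 °C, then CD spectra recorded at 25 °C. Conformational change was judged from the 275 nm band (base stacking) and the 245 nm band (B-conformation).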

[42] = system: T98G; test: Induction of apoptosis in human T98G cells assessed as procaspase-8 cleavage at 25 uM after 24 hrs by Western blot analysis; assay type: functional, cell-based; method in brief: as §1
[43] = system: T98G; test: Cytotoxicity against human T98G cells assessed as growth inhibition after 24 hrs by MTT assay; assay type: functional, cell-based
Method in brief: (§3)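 Log-phase cells (1 × 10^4 per well) treated 24 h with 0–30 μM at 37 °C, 5% CO2, in triplicate; MTT added for final 3 h; vehicle 0.15% ethanol; IC50 from three separate days, mean ± SE.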

[44] = system: U-373MG ATCC; test: Cytotoxicity against human U373MG cells assessed as induction of morphological changes at 30 uM after 12 hrs by phase contrast microscopic analysis; assay type: functional, cell-based
Method in brief: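 U373MG glioma cells exposed to 30 μM for 3 or 12 h; shape and density examined by phase contrast microscopy against untreated cells.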

[45] = system: PANC-1; test: Induction of apoptosis in human PANC1 cells assessed as PARP cleavage at 25 uM after 24 hrs by Western blot analysis; assay type: functional, cell-based; method in brief: as §2
[46] = system: PANC-1; test: Induction of apoptosis in human PANC1 cells assessed as procaspase-8 cleavage at 25 uM after 24 hrs by Western blot analysis; assay type: functional, cell-based; method in brief: as §2
[47] = system: PANC-1; test: Cytotoxicity against human PANC1 cells assessed as growth inhibition after 24 hrs by MTT assay; assay type: functional, cell-based; method in brief: as §3
[48] = system: T98G; test: Downregulation of total Bid expression in human T98G cells at 25 uM after 24 hrs by Western blot analysis; assay type: functional, cell-based; method in brief: as §2
[49] = system: PANC-1; test: Downregulation of total Bid expression in human PANC1 cells at 25 uM after 24 hrs by Western blot analysis; assay type: functional, cell-based; method in brief: as §2
[50] = system: K562; test: Cytotoxicity against human K562 cells assessed as growth inhibition after 24 hrs by MTT assay; assay type: functional, cell-based; method in brief: as §3
[51] = system: HCT-116; test: Cytotoxicity against human HCT116 cells assessed as growth inhibition after 24 hrs by MTT assay; assay type: functional, cell-based; method in brief: as §3
[52] = system: A549; test: Cytotoxicity against human A549 cells assessed as growth inhibition after 24 hrs by MTT assay; assay type: functional, cell-based; method in brief: as §3
[53] = system: T98G; test: Induction of apoptosis in human T98G cells assessed as procaspase-7 cleavage at 25 uM after 24 hrs by Western blot analysis; assay type: functional, cell-based; method in brief: as §1
[54] = system: T98G; test: Downregulation of Bcl-xL expression in human T98G cells at 25 uM after 24 hrs by Western blot analysis; assay type: functional, cell-based; method in brief: as §2
[55] = system: PANC-1; test: Induction of apoptosis in human PANC1 cells assessed as procaspase-7 cleavage at 25 uM after 24 hrs by Western blot analysis; assay type: functional, cell-based; method in brief: as §2
[56] = system: PANC-1; test: Downregulation of Bcl-xL expression in human PANC1 cells at 25 uM after 24 hrs by Western blot analysis; assay type: functional, cell-based; method in brief: as §2
[57] = system: T98G; test: Induction of apoptosis in human T98G cells assessed as procaspase-9 cleavage at 25 uM after 24 hrs by Western blot analysis; assay type: functional, cell-based; method in brief: as §1
[58] = system: PANC-1; test: Induction of apoptosis in human PANC1 cells assessed as procaspase-9 cleavage at 25 uM after 24 hrs by Western blot analysis; assay type: functional, cell-based; method in brief: as §1
[59] = system: T98G; test: Induction of apoptosis in human T98G cells assessed as PARP cleavage at 25 uM after 24 hrs by Western blot analysis; assay type: functional, cell-based; method in brief: as §1

CC(C)=CCC[C@]1(C)C=Cc2c(c(C)cc3c2[nH]c2ccccc23)O1
active: Activity [2] | Activity [3] | Activity [5] | Activity [12] | Activity [13] | Activity [17] | growth inhibition (GI) [19] tde | Activity [23] | Activity [29] | Activity [32] | Activity [35] | Activity [36] | Activity [38] | Activity [39]
inactive: Activity [16]
17.06%: Activity [8]
10.13%: Activity [14]
16.72%: Activity [21]
15.3%: Activity [27]
9.58%: Activity [31]
1.13%: Activity [30]
25 µM: IC50 [1] | IC50 [4] | IC50 [6] | IC50 [7] | IC50 [9] | IC50 [10] | IC50 [11] | IC50 [15] | IC50 [18] | IC50 [20] | IC50 [22] | IC50 [24] | IC50 [25] | IC50 [26] | IC50 [28] | IC50 [33] | IC50 [34] | IC50 [37] | IC50 [40]

CC[n+]1c(-c2ccccc2)c2cc(N)ccc2c2ccc(N)cc21
active: Activity [41]

COc1ccc2c(c1)[nH]c1c3c(c(C)cc12)O[C@](C)(CCC=C(C)C)C=C3
active: growth inhibition (GI) [43] | Activity [5] | growth inhibition (GI) [47] | growth inhibition (GI) [50] | growth inhibition (GI) [51] | growth inhibition (GI) [52]
inactive: Activity [42] | Activity [44] | Activity [45] | Activity [46] | Activity [48] | Activity [49] | Activity [16] | Activity [53] | Activity [54] | Activity [55] | Activity [56] | Activity [57] | Activity [58] | Activity [59]
